Reference: ChEMBL document CHEMBL1153083, “Antiprotozoal, anticancer and antimicrobial activities of dihydroartemisinin acetal dimers and monomers” (Bioorg Med Chem, 2009)

Key:
[1] = test system: Candida albicans; assay: Antifungal activity against Candida albicans ATCC 90028 by modified CLSI/NCCLS method; assay type: functional, organism-based
[2] = test system: BT-549; assay: Cytotoxicity against human BT549 cells after 48 hrs by neutral red assay; assay type: functional, cell-based
Outline: (§1)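 Cells seeded at 25,000 per well and incubated 24 h, then exposed to samples for 48 h. Viable cells were counted by neutral red, with DMSO as vehicle control. IC50 or TC50 values were derived from logarithmic plots of growth inhibition versus concentration.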

[3] = test system: Plasmodium falciparum; assay: Antiplasmodial activity against Plasmodium falciparum W2 infected in RBCs by parasitic LDH release assay; assay type: functional, organism-based
Outline: (§2)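 Infected erythrocytes at 2% parasitemia and 2% hematocrit, in RPMI 1640 with 10% human serum and amikacin 60 μg/mL, were exposed to serial dilutions under N2/O2/CO2 (90:5:5) at 37°C for 72 h. LDH was read with Malstat reagent (30 min), then NBT/PES in the dark (60 min), stopped with 5% acetic acid, at 650 nm. IC50 came from percent growth dose-response curves.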

[4] = test system: SK-MEL; assay: Cytotoxicity against human SK-MEL cells after 48 hrs by neutral red assay; assay type: functional, cell-based; outline: as §1
[5] = test system: Pichia kudriavzevii; assay: Antifungal activity against Candida krusei ATCC 6258 by modified CLSI/NCCLS method; assay type: functional, organism-based
[6] = test system: Leishmania donovani; assay: Antileishmanial activity against Leishmania donovani promastigotes after 48 hrs by alamar blue assay; assay type: functional, organism-based; details: Leishmania donovani, 48 h; for IC50: read-out: IC50
[7] = Selectivity index, ratio of TC50 for african green monkey (Cercopithecus aethiops) Vero cells to IC50 for Plasmodium falciparum W2; assay type: toxicity, cell-based
[8] = test system: Cryptococcus neoformans; assay: Antifungal activity against Cryptococcus neoformans ATCC 90113 by modified CLSI/NCCLS method; assay type: functional, organism-based
[9] = test system: Plasmodium falciparum; assay: Antiplasmodial activity against Plasmodium falciparum D6 infected in RBCs by parasitic LDH release assay; assay type: functional, organism-based; outline: as §2
[10] = test system: Aspergillus fumigatus; assay: Antifungal activity against Aspergillus fumigatus ATCC 90906 by modified CLSI/NCCLS method; assay type: functional, organism-based
[11] = test system: KB; assay: Cytotoxicity against human KB cells after 48 hrs by neutral red assay; assay type: functional, cell-based; outline: as §1
[12] = test system: Pseudomonas aeruginosa; assay: Antibacterial activity against Pseudomonas aeruginosa ATCC 27853 by modified CLSI/NCCLS method; assay type: functional, organism-based
[13] = test system: Escherichia coli; assay: Antibacterial activity against Escherichia coli ATCC 35218 by modified CLSI/NCCLS method; assay type: functional, organism-based
[14] = test system: Staphylococcus aureus; assay: Antibacterial activity against Staphylococcus aureus ATCC 29213 by modified CLSI/NCCLS method; assay type: functional, organism-based
[15] = Selectivity index, ratio of TC50 for african green monkey (Cercopithecus aethiops) Vero cells to IC50 for Plasmodium falciparum D6; assay type: toxicity, cell-based
[16] = Toxicity against pig LLC-PK11 cells after 48 hrs by neutral red assay; assay type: cell-based, Sus scrofa; details: LLC-PK11 cells, read-out: TC50; outline: as §1
[17] = test system: Staphylococcus aureus; assay: Antibacterial activity against methicillin-resistant Staphylococcus aureus ATCC 43300 by modified CLSI/NCCLS method; assay type: functional, organism-based
[18] = test system: Vero; assay: (§3) Toxicity against african green monkey Vero cells after 48 hrs by neutral red assay; assay type: cell-based; details: chlorocebus sabaeus, vero, 48 h; outline: as §1
[19] = test system: Mycobacterium intracellulare; assay: Antibacterial activity against Mycobacterium intracellular ATCC 23068 by Franzblau method; assay type: functional, organism-based
[20] = Toxicity against african green monkey Vero cells; assay type: cell-based; details: chlorocebus sabaeus; outline: as §1
[21] = test system: Nakaseomyces glabratus; assay: Antifungal activity against Candida glabrata ATCC 90030 by modified CLSI/NCCLS method; assay type: functional, organism-based
[22] = test system: SK-OV-3; assay: Cytotoxicity against human SKOV3 cells after 48 hrs by neutral red assay; assay type: functional, cell-based; details: sk-ov-3; outline: as §1
[23] = as §3; assay type: cell-based; details: chlorocebus sabaeus, Vero cells; read-out: TC50; outline: as §1
[24] = Candida albicans, ATCC 90028, read-out: IC50
[25] = Pichia kudriavzevii, ATCC 6258, read-out: IC50
[26] = Homo sapiens, BT-549, 48 h, read-out: IC50
[27] = Homo sapiens, SK-MEL, 48 h, read-out: IC50
[28] = Homo sapiens, KB, 48 h, read-out: IC50
[29] = Mycobacterium intracellulare, ATCC 23068, read-out: IC50
[30] = Escherichia coli, ATCC 35218, read-out: IC50

| SMILES | IC50 [1, 24] [µM] | IC50 ([2]; bt-549) | IC50 [3] [nM] | IC50 ([4]; sk-mel) | IC50 [5, 25] [µM] | IC90 [6] [µM] | IC50 [6] [µM] | selectivity ratio [7] | IC50 [8] [µM] | IC50 [9] [nM] | IC50 [10] | IC50 [12] | IC50 [14] | selectivity ratio [15] | CC50 at 48 h [16] [nM] | IC50 [17] | CC50 [20] [µM] | IC50 [21] | IC50 [22] | IC50 [19, 29] [µM] | further results |
| --- | --- | --- | --- | --- | --- | --- | --- | --- | --- | --- | --- | --- | --- | --- | --- | --- | --- | --- | --- | --- | --- |
| C[C@H]1[C@@H](OCC(=O)CO)O[C@@H]2O[C@@]3(C)CC[C@H]4[C@H](C)CC[C@@H]1[C@@]24OO3 | > 56.1 | Not Active | 7 | Not Active | > 56.1 | 112 | 25.8 | > 1900 | 6.48 | 7.9 | Not Active | Not Active | Not Active | > 1700 | 20800 | Not Active | > 13.3 | Not Active | Not Active |  | IC50 ([11]; kb): Not Active; IC50 [13]: Not Active; TC50 [18]: Not Active; IC50 [19]: Not Active |
| C[C@H]1[C@@H](OCC[C@@H](CO[C@H]2O[C@@H]3O[C@@]4(C)CC[C@H]5[C@H](C)CC[C@@H]([C@H]2C)[C@@]35OO4)O[C@H]2O[C@@H]3O[C@@]4(C)CC[C@H]5[C@H](C)CC[C@@H]([C@H]2C)[C@@]35OO4)O[C@@H]2O[C@@]3(C)CC[C@H]4[C@H](C)CC[C@@H]1[C@@]24OO3 |  |  | 243 |  |  | 44.2 | 5 | 22 | 16.6 | 298 | Not Active | Not Active | Not Active | 18 | 70 | Not Active | 5.25 | Not Active | Not Active | > 22.1 | IC50 [1]: Not Active; IC50 [2, 26]: 60 nM; IC50 [4, 27]: 240 nM; IC50 [5]: Not Active; IC50 [11, 28]: 110 nM; IC50 [13]: Not Active; CC50 at 48 h [23]: > 1100 nM |
| C[C@H]1[C@@H](OCC[C@H](O)CO[C@H]2O[C@@H]3O[C@@]4(C)CC[C@H]5[C@H](C)CC[C@@H]([C@H]2C)[C@@]35OO4)O[C@@H]2O[C@@]3(C)CC[C@H]4[C@H](C)CC[C@@H]1[C@@]24OO3 | 10.2 |  | 45.4 |  | > 31.3 | 9.4 | 2.5 | > 164 | 1.6 | 43.8 |  | Not Active |  | > 170 | 100 |  | > 7.45 |  | Not Active | > 31.3 | IC50 [2, 26]: 80 nM; IC50 [4, 27]: 240 nM; IC50 ([10]; Aspergillus fumigatus, ATCC 90906, read-out: IC50): 5.24 µM; IC50 [11, 28]: 160 nM; IC50 [13, 30]: 13.6 µM; IC50 ([14]; Staphylococcus aureus, ATCC 29213, read-out: IC50): 16.5 µM; IC50 ([17]; Staphylococcus aureus, ATCC 43300, read-out: IC50): > 31.3 µM; CC50 at 48 h [23]: > 1570 nM; IC50 ([21]; Nakaseomyces glabratus, ATCC 90030, read-out: IC50): > 31.3 µM |
| C[C@H]1[C@@H](OCc2cc(O)cc(O)c2)O[C@@H]2O[C@@]3(C)CC[C@H]4[C@H](C)CC[C@@H]1[C@@]24OO3 |  | Not Active | 20.7 | Not Active |  | 24.6 | 5.7 | > 567 | 18.6 | 20.9 | Not Active | Not Active | Not Active | > 560 | 2460 | Not Active | > 11.7 | Not Active | Not Active | > 49.2 | IC50 [1]: Not Active; IC50 [5]: Not Active; IC50 ([11]; kb): Not Active; IC50 [13, 30]: 48.6 µM; TC50 [18]: Not Active |
